Measured values taken from paper PMC4615699 (Cell, 2015).
pIC50: −log10 of the molar value. One block for each molecule: values may come before it.

Experiments:
ABCB1B = ABCB1B (Mus musculus, UniProt P06795); test: In situ drug profiling with lipid probes, ABCB1B in Neuro2a cells; assay type: cell-based
TMEM97 = TMEM97 (Mus musculus, UniProt Q8VD00); test: In situ drug profiling with lipid probes, TMEM97; assay type: cell-based
ferrochelatase (FECH) = ferrochelatase (FECH) (Mus musculus, UniProt P22315); test: In situ drug profiling with lipid probes, FECH; assay type: cell-based
[1] = biological target: recombinantly expressed TMEM97 (Homo sapiens, UniProt Q5BJF2); assay type: cell-based; conditions: transfected HEK293T cells
Method in brief: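 Transfected HEK293T cells (2.5 × 10^6 per 6-cm plate, grown 18-24 h) were washed in DPBS. They then received AEA-DA plus competitor or vehicle in serum-free media for 30 min at 37 °C, followed by 365 nm UV for 10 min at 4 °C. Lysates at 1.0 mg/mL were clicked to rhodamine-azide (TBTA, CuSO4, TCEP; 1 h, room temperature), resolved by 10% SDS-PAGE and read by in-gel fluorescence scanning.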

PTGS1 = PTGS1 (Mus musculus, UniProt P22437); test: In situ competitive SILAC profiling of A-DA labeling, PTGS1 in Neuro2a cells; assay type: cell-based; conditions: drug 25 μM, A-DA 5 μM, 30 min
Neuro2a cells [2] = test: Targeted metabolite; assay type: cell-based, mouse; conditions: for elevations in NAEs (targeted MRM): 10 μM, 6 h
Method in brief: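 Neuro2a cells were treated with test compound (10 μM) or DMSO for 6 h. Fatty acid amides (NAEs, NATs) were quantified by targeted MRM mass spectrometry. Mean ± SEM, n = 3-4 per group, compared against DMSO-treated cells.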

[3] = test system: A549 cells treated with PMA; test: PMA-stimulated prostaglandin production in A549 cells; assay type: cell-based, human
NAMPT = NAMPT (Mus musculus, UniProt Q99KQ4); conditions: 25 μM, AEA-DA 5 μM, Neuro2a
NUCB1 [4] = biological target: T1, NUCB1 (Homo sapiens, UniProt Q02818); assay type: binding; conditions: read-out: IC50, blockade of AEA-DA probe labeling of NUCB1; AEA-DA 5 μM; NUCB1 0.25 μM in HEK293T lysates 0.75 mg/mL
T1 sequence (Q02818 27-461): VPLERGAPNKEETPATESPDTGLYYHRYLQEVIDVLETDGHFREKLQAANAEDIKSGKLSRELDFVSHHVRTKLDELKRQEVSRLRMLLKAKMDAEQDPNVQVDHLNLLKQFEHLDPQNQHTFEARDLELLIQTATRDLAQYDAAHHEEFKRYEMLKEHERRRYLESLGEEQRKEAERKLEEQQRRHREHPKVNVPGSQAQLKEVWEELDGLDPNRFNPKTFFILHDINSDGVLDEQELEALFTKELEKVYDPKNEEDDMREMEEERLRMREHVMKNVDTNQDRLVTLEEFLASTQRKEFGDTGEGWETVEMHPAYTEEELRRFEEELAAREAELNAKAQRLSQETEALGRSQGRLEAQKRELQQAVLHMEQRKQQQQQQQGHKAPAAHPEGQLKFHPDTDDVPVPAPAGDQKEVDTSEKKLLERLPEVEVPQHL

NUCB1 [5] = biological target: T2, NUCB1 (Mus musculus, UniProt Q02819); assay type: cell-based; conditions: Neuro2a cells; for reductions in lipid probe enrichment of NUCB1: 25 μM
T2 sequence (Q02819 26-459): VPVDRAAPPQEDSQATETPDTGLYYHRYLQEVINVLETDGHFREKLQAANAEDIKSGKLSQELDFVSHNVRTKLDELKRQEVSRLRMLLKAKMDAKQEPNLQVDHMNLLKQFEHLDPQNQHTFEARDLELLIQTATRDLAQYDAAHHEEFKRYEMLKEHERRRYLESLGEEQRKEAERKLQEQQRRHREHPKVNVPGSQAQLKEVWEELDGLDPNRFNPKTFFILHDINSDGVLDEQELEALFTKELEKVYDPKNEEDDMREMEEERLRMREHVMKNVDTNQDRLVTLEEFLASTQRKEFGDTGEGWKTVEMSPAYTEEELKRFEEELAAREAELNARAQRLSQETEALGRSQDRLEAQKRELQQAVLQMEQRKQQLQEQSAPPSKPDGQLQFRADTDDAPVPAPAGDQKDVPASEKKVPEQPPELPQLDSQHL

NUCB1 (aa 53-68) = NUCB1 (aa 53-68) (Mus musculus, UniProt Q02819); test: isoTOP-ABPP mapping of AEA-DA-labeled NUCB1 peptide in Neuro2a cells; assay type: cell-based; conditions: 50 μM compound, AEA-DA 50 μM
Method in brief: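 Neuro2a cells were co-treated with AEA-DA (50 μM) and DMSO or test compound (50 μM), then UV-irradiated. Probe-labeled proteins were CuAAC-conjugated to TEV-cleavable azide-biotin tags, isotopically light for DMSO samples and heavy for compound samples. Probe-modified peptides were mapped by isoTOP-ABPP LC-MS/MS.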

Neuro2a cells [6] = test: Untargeted LC-MS lipidomic analysis of compound-treated Neuro2a cells; assay type: cell-based, mouse; conditions: 10 μM, 6 h, P < 0.0001
[7] = test system: purified recombinant FAAH; test: Inhibition of purified recombinant FAAH; assay type: biochemical; conditions: read-out: IC50 against purified recombinant FAAH
[8] = biological target: endogenous FAAH in Neuro2a lysates (Mus musculus, UniProt O08914); test: Inhibition of endogenous FAAH in Neuro2a lysates; assay type: biochemical; conditions: read-out: IC50 against endogenous FAAH in Neuro2a lysates
[9] = test system: PMA-stimulated A549 cells; test: Conversion of exogenous AEA to PGF2α-EA in PMA-stimulated A549 cells; assay type: cell-based, human; conditions: AEA 20 μM, 30 min; MJN228, KML110 5 and 25 μM; others 25 μM
Method in brief: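 A549 cells stimulated with PMA were treated with test compound or DMSO. Exogenous AEA (20 μM, 30 min) was then added and prostamide PGF2α-EA formation was measured. Mean ± SEM, n = 3-4 per group.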

[10] = test system: other AEA-DA-modified proteins; test: Gel-based AEA-DA labeling of other proteins in HEK293T cell lysates; assay type: binding, human
[11] = biological target: T3, recombinant, purified human NUCB1 (hNUCB1) (Homo sapiens, UniProt Q02818); test: NUCB1 FluoPol assay with Fl-AEA probe; assay type: binding; conditions: for suppression of the NUCB1-FluoPol signal by lipids: concentration-dependent
T3 sequence (Q02818 27-461): T1 sequence (Q02818 27-461)
Method in brief: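 Fluorescence polarization readout using purified recombinant human NUCB1 and fluorescent arachidonoyl probe Fl-AEA. Lipid competitors were titrated for concentration-dependent loss of polarization signal. Mean ± SD from at least three independent experiments.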

NENF = NENF (Homo sapiens, UniProt Q9UMX5); assay type: binding; conditions: competitors 1–100 μM; NENF-transfected HEK293T lysates
NUCB1 [12] = biological target: T1, NUCB1; assay type: binding; conditions: AEA-DA 5.0 μM; lipids 20×
Method in brief: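 Performed in vitro in lysates of NUCB1-transfected HEK293T cells, with AEA-DA probe and lipid competitors. Labeled proteomes (1.0 mg/mL) were CuAAC-conjugated to rhodamine-azide for 1 h at room temperature, quenched in SDS loading buffer, separated on 10% SDS-PAGE and detected by in-gel fluorescence.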

LSS = LSS (Homo sapiens, UniProt P48449); test: In situ drug profiling with lipid probes, LSS; assay type: cell-based; conditions: 5 μM drug
EBP = EBP (Mus musculus, UniProt P70245); test: In situ drug profiling with lipid probes, EBP; assay type: cell-based; conditions: 5 μM drug
PTGR2 = PTGR2 (Mus musculus, UniProt Q8VDQ1); test: In situ AEA-DA competition with lipid competitor AEA, PTGR2; assay type: cell-based; conditions: competitor 200 μM
DHRS1 = DHRS1 (Mus musculus, UniProt Q99L04); test: In situ AEA-DA competition with lipid competitor AEA, DHRS1; assay type: cell-based; conditions: competitor 200 μM
[13] = biological target: aldose reductase-related protein 2 (AKR1B8) (Mus musculus, UniProt P45377); test: In situ competitive SILAC profiling of A-DA labeling, AKR1B8 in Neuro2a cells; assay type: cell-based; conditions: drug 25 μM, A-DA 5 μM
PTGS2 = PTGS2 (Homo sapiens, UniProt P35354); conditions: drug 25 μM, A-DA 5 μM, 30 min, A549

Sequence of NENF (Q9UMX5 32-172, species assumed): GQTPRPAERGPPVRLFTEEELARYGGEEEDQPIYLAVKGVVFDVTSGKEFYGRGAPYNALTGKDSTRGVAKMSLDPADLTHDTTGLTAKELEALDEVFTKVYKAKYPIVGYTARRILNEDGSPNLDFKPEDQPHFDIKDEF
Sequence of endogenous FAAH in Neuro2a lysates (O08914 whole entry): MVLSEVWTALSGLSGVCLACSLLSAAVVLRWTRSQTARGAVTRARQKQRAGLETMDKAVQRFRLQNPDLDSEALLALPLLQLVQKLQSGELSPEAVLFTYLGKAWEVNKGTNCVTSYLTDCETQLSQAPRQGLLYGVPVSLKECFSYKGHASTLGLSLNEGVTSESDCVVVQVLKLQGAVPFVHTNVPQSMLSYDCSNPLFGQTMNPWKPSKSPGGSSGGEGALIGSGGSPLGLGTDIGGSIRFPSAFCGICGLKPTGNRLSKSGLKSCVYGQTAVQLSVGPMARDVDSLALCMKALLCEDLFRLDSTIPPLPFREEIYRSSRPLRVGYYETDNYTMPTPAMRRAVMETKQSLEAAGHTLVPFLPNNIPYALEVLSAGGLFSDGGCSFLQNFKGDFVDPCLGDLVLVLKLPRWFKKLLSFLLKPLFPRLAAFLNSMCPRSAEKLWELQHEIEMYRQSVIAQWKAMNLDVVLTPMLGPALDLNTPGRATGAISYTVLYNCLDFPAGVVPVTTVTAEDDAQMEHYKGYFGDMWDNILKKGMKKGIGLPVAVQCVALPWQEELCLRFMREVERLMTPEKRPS
Sequence of recombinantly expressed TMEM97 (Q5BJF2 whole entry): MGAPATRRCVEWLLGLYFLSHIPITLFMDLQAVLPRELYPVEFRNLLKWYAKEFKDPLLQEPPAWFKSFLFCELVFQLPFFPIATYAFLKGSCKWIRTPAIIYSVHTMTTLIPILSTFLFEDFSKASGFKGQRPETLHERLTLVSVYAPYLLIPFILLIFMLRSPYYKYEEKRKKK
Sequence of TMEM97 (Q8VD00 whole entry): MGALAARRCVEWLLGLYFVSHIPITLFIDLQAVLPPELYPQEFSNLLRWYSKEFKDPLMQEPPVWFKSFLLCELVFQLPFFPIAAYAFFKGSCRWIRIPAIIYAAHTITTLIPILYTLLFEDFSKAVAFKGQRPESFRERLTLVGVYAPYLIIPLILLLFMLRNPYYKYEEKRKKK
Sequence of ABCB1B (P06795 whole entry): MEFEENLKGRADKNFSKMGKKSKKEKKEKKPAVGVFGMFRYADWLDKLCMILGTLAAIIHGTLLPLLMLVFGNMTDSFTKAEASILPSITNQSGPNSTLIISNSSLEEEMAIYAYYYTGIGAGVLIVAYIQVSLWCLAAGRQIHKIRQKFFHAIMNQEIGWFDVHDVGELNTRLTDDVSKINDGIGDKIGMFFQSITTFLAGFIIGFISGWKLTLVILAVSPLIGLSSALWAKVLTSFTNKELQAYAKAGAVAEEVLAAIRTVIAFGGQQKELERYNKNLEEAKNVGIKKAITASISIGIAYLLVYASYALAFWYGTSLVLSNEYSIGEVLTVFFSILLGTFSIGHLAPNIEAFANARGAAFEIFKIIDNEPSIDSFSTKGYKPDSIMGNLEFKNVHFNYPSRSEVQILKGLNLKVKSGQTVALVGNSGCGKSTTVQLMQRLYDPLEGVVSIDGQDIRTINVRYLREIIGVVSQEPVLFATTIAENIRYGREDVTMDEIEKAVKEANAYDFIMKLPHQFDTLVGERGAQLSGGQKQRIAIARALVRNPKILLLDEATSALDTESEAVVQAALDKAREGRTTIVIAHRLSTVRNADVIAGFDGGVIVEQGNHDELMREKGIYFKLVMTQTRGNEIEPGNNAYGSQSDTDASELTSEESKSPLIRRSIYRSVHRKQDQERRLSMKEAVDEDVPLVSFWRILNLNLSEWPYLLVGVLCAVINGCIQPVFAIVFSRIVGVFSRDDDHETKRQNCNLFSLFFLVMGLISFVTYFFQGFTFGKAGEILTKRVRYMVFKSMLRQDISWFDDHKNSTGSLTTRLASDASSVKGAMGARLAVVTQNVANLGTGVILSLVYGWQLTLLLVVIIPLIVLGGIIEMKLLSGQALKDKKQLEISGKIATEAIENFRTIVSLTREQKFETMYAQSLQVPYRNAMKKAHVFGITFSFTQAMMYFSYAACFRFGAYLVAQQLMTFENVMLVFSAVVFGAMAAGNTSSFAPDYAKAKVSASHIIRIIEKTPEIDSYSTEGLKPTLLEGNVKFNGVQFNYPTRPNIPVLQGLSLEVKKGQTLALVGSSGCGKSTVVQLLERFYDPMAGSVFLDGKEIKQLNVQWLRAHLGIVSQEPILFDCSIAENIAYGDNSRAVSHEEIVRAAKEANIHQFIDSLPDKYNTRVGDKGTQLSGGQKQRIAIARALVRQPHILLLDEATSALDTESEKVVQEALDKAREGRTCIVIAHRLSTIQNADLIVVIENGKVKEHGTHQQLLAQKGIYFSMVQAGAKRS
Sequence of ferrochelatase (FECH) (P22315 54-422): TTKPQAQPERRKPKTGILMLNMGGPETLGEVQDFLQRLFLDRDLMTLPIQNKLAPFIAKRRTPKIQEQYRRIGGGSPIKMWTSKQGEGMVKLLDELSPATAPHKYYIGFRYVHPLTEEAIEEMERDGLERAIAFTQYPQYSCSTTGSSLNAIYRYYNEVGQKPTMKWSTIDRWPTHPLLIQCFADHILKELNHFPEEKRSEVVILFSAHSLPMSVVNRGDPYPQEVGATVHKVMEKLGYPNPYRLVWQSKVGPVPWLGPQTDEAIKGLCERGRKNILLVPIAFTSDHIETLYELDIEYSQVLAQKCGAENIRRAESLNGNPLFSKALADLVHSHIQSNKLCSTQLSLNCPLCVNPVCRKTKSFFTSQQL
Sequence of EBP (P70245 whole entry): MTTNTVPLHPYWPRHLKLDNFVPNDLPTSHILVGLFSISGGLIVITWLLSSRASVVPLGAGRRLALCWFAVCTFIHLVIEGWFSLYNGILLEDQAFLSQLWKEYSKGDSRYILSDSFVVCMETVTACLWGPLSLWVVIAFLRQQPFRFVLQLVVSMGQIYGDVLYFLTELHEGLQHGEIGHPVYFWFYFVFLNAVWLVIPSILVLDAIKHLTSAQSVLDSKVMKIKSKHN
Sequence of PTGR2 (Q8VDQ1 whole entry): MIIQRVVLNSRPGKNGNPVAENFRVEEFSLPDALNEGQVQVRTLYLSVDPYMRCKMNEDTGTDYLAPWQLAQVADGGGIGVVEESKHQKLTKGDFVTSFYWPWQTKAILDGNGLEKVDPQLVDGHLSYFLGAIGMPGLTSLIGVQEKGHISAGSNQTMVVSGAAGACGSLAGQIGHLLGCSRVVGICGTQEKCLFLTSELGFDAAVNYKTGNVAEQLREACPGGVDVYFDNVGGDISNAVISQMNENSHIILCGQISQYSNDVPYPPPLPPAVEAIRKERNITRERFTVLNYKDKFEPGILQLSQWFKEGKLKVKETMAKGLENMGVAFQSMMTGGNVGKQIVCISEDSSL
Sequence of aldose reductase-related protein 2 (AKR1B8) (P45377 whole entry): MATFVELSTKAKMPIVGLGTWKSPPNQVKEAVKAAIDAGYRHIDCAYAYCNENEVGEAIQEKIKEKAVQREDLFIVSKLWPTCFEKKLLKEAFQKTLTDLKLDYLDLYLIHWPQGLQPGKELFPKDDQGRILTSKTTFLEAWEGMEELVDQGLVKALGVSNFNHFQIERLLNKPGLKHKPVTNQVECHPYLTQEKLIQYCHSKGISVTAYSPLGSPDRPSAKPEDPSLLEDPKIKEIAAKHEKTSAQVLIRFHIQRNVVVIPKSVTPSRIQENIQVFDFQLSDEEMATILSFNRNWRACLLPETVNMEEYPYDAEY
Sequence of NAMPT (Q99KQ4 whole entry): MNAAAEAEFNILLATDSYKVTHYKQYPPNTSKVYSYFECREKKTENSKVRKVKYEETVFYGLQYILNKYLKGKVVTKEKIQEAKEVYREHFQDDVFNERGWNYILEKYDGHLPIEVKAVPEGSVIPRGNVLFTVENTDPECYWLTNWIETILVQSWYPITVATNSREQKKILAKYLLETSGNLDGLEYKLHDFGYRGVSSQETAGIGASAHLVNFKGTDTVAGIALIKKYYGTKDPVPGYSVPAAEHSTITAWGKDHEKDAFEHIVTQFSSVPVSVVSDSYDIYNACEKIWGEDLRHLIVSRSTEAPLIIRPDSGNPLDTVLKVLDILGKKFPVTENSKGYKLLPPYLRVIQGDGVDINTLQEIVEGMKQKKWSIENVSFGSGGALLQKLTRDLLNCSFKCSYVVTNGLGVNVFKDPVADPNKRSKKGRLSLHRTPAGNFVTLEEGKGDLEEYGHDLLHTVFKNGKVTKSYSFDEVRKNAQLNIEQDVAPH
Sequence of DHRS1 (Q99L04 whole entry): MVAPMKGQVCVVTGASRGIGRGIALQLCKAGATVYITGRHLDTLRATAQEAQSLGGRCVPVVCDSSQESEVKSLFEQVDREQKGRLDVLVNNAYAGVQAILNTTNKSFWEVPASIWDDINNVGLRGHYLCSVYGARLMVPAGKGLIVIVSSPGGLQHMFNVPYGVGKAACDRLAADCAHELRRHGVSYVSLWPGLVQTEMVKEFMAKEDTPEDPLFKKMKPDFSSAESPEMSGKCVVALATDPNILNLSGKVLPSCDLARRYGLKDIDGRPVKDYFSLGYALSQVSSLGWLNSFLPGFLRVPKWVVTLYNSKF

concentration blocking arachidonoyl probe labeling of ABCB1B (as low as) (ABCB1B): ≤ 0.5 µM
concentration blocking arachidonoyl probe labeling of TMEM97 (as low as) (TMEM97): ≤ 0.5 µM
concentration blocking arachidonoyl probe labeling of FECH (as low as) (ferrochelatase (FECH)): ≤ 0.5 µM
blockade of AEA-DA probe labeling of recombinant TMEM97 [1]: block
SMILES: COc1cc2c(cc1OC)CN(CCc1ccc(NC(=O)c3cccc4c(=O)c5cccc(OC)c5[nH]c34)cc1)CC2 [elacridar]

competition of A-DA labeling of PTGS1 (PTGS1): competitively blocked
SMILES: CC(C(=O)O)c1ccc(-c2ccccc2)c(F)c1 (racemic) [(±)-flurbiprofen]

SMILES: O=C(Nc1cccnn1)N1CCC(=Cc2cccc(Oc3ccc(C(F)(F)F)cn3)c2)CC1 [PF-7845]
cellular concentrations of NAEs and NATs (Neuro2a cells [2]): elevated

competition of probe-labeling of ABCB1B (ABCB1B; 25 μM, AEA-DA 5 μM, Neuro2a): competed
competition of probe-labeling of NAMPT (NAMPT): competed
SMILES: O=C(/C=C/c1cccnc1)NCCCCC1CCN(C(=O)c2ccccc2)CC1 [FK-866]
PMA-stimulated generation of PGE2 [3]: no effect
PMA-stimulated generation of TXB2 [3]: complete suppression

pIC50 (NUCB1 [4]): 5.48
selectivity for NUCB1 among ∼400 AEA-DA probe targets (NUCB1 [5]; 10 μM, AEA-DA 5 μM): most competed protein
reductions in lipid probe enrichment of NUCB1 (NUCB1 [5]): 3-5 fold
concentration inhibiting lipid probe binding to NUCB1 (as low as) (NUCB1 [5]): ≤ 10 µM
concentration of near-maximal inhibition of lipid probe binding to NUCB1 (NUCB1 [5]): ~25 µM
reduction of signals of AEA-DA-labeled NUCB1 peptide (aa 53-68) (NUCB1 (aa 53-68)): > 5 fold
pIC50 [7]: < 4.00
pIC50 [8]: < 4.00
SMILES: CN1CCN(C(=O)c2[nH]c3ccc([N+](=O)[O-])cc3c2-c2ccccc2)CC1 [MJN228]
elevation of metabolites (NAEs and NATs) versus DMSO (Neuro2a cells [6]): ≥ 2 fold
cellular concentrations of NAEs and NATs (Neuro2a cells [2]): elevated
elevations in NAEs (targeted MRM) (Neuro2a cells [2]): elevations
conversion of exogenous AEA to PGF2α-EA [9]: suppress
disruption of other arachidonoyl probe-protein interactions ([10]; HEK293T cell lysates): did not appear to disrupt

SMILES: CCCCC/C=C\C/C=C\C/C=C\C/C=C\CCCC(=O)NCCCCCNC(=O)c1ccc(-c2c3ccc(=[N+](C)C)cc-3oc3cc(N(C)C)ccc23)c(C(=O)[O-])c1 [Fl-AEA]
binding of probe to hNUCB1 (increase in FluoPol signal) [11]: bound

competition of AEA-DA probe labeling of recombinant NENF (NENF): competitively blocked
blockade of AEA-DA probe labeling of recombinant NUCB1 by lipids (NUCB1 [12]): preferentially blocked
suppression of FluoPol signal by competitive lipid ([11]; 20 μM competitor, Fl-AEA 0.5 μM, NUCB1 1.0 μM): significantly suppressed
suppression of the NUCB1-FluoPol signal by lipids ([11]; Fl-AEA 0.5 μM, NUCB1 1.0 μM): Concentration-dependent suppression
SMILES: CCCCC/C=C\C/C=C\C/C=C\C/C=C\CCCC(=O)O [AA, arachidonic acid]

SMILES: CCCCC/C=C\C/C=C\C/C=C\C/C=C\CCCC(=O)OC(CO)CO [2-AG, 2-arachidonoyl glycerol]
blockade of AEA-DA probe labeling of recombinant NUCB1 by lipids (NUCB1 [12]): preferentially blocked
suppression of the NUCB1-FluoPol signal by lipids ([11]; Fl-AEA 0.5 μM, NUCB1 1.0 μM): Concentration-dependent suppression

competition of LSS (LSS): fully competed
competition of TMEM97 (TMEM97; 5 μM drug): prominent off-targets
competition of EBP (EBP): prominent off-targets
blockade of AEA-DA probe labeling of recombinant TMEM97 [1]: block
SMILES: C=CCN(C)CCCCCCOc1ccc(C(=O)c2ccc(Br)cc2)c(F)c1 [Ro 48-8071]

SMILES: CCCCC/C=C\C/C=C\C/C=C\C/C=C\CCCC(=O)NCCO [AEA, N-arachidonoyl ethanolamine]
blockade of AEA-DA probe labeling of recombinant NUCB1 by lipids (NUCB1 [12]): preferentially blocked
suppression of the NUCB1-FluoPol signal by lipids ([11]; Fl-AEA 0.5 μM, NUCB1 1.0 μM): Concentration-dependent suppression
competition of PTGR2 probe labeling (PTGR2): competed
competition of DHRS1 probe labeling (DHRS1): competed

SMILES: C=CC1=C(C)c2cc3[nH]c(cc4nc(cc5[nH]c(cc1n2)c(C)c5CCC(=O)O)C(CCC(=O)O)=C4C)c(C)c3C=C [Pp-IX, protoporphyrin IX]
competition of AEA-DA probe labeling of recombinant NENF (NENF): inhibited

SMILES: CS(=O)(=O)c1ccc(C2=C(c3ccccc3)C(=O)OC2)cc1 [rofecoxib]
reduction in A-DA labeling of AKR1B8 [13]: strong reductions
conversion of exogenous AEA to PGF2α-EA [9]: blocked
competition of A-DA labeling of PTGS2 (PTGS2): disrupted

pIC50 (NUCB1 [4]): 5.02
reductions in lipid probe enrichment of NUCB1 (NUCB1 [5]): 3-5 fold
pIC50 [7]: < 4.00
pIC50 [8]: < 4.00
SMILES: CN1CCN(C(=O)c2c(-c3ccccc3)c3cc([N+](=O)[O-])ccc3n2C)CC1 [KML110]
cellular concentrations of NAEs and NATs (Neuro2a cells [2]): elevated
elevations in NAEs (targeted MRM) (Neuro2a cells [2]): elevations
conversion of exogenous AEA to PGF2α-EA [9]: suppress

SMILES: C=CC1=C(C)c2cc3[n-]c(cc4[n-]c(cc5nc(cc1n2)C(C)=C5C=C)c(C)c4CCC(=O)O)c(CCC(=O)O)c3C.[Cl-].[Fe+3] [hemin]
competition of AEA-DA probe labeling of recombinant NENF (NENF): inhibited
effect on other AEA-DA-modified proteins detected by SDS-PAGE ([10]; NENF-transfected HEK293T lysates): unaffected
